Tests used:
[1] = biological target: T1, ATP-dependent translocase ABCB1 (Homo sapiens, UniProt P08183); experiment: Modulation of ABCB1 (unknown origin) expressed in mouse L5178Y-MDR cells assessed as multidrug resistance reversing activity by measuring fluorescence activity ratio at 20 uM by rhodamine-123 accumulation based flow cytometry (reference value: 1.1 No unit); type: cell-based
[2] = biological target: T1, ATP-dependent translocase ABCB1; experiment: Modulation of ABCB1 (unknown origin) expressed in mouse L5178Y-MDR cells assessed as multidrug resistance reversing activity by measuring fluorescence activity ratio at 0.2 uM by rhodamine-123 accumulation based flow cytometry (reference value: 1.1 No unit); type: cell-based
[3] = biological target: T1, ATP-dependent translocase ABCB1; experiment: Modulation of ABCB1 (unknown origin) expressed in mouse L5178Y-MDR cells assessed as multidrug resistance reversing activity by measuring fluorescence activity ratio at 2 uM by rhodamine-123 accumulation based flow cytometry (reference value: 1.1 No unit); type: cell-based
[4] = Antiproliferative activity against mouse L5178Y cells by MTT assay; type: cell-based; details: read-out: ID50 (the source's name)
How it was run: (§1)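 MTT assay on parental L5178 mouse T-lymphoma cells and a subline transfected with pHa MDR1/A retrovirus (human ABCB1) and selected with colchicine. Cells were exposed to increasing concentrations from 0.26 to 133 μM. Other handling followed earlier reports.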

[5] = Antiproliferative activity against mouse L5178Y cells transfected with ABCB1 by MTT assay; type: ADME, cell-based; details: read-out: ID50 (the source's name); how it was run: as §1

T1 sequence (P08183 whole entry): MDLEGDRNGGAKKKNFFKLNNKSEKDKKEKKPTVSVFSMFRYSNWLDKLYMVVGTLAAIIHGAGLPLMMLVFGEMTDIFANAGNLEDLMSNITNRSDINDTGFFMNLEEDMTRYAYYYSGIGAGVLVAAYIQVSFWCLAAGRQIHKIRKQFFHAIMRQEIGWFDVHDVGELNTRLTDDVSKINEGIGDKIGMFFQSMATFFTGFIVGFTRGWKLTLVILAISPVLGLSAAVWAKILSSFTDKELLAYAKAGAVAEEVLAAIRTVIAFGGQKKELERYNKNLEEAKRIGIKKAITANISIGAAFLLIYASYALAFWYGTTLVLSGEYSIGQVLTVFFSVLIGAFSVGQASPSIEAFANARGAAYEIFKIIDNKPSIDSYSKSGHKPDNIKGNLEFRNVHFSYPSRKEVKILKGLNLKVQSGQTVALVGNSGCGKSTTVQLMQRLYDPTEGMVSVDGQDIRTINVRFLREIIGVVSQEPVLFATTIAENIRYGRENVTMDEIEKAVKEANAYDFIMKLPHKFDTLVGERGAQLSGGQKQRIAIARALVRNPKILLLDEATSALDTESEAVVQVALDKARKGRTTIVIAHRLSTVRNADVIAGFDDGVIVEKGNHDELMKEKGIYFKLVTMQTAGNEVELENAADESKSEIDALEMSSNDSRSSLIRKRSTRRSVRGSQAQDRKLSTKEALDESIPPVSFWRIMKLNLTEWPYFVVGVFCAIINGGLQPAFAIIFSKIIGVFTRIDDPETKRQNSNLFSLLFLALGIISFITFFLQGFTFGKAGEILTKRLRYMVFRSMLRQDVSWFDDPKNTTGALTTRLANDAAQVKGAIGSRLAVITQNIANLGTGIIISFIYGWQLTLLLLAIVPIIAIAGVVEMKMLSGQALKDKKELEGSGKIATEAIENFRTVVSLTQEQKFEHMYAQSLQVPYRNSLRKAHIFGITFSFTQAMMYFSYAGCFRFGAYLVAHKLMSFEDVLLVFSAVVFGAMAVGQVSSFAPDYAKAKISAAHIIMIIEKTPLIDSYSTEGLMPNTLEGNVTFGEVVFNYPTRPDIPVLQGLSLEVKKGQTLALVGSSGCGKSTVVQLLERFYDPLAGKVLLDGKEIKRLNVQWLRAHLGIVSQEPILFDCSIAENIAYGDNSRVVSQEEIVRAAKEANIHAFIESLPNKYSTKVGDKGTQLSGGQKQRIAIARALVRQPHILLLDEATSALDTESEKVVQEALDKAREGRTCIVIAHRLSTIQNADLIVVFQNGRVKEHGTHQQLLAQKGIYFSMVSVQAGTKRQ

## CC(C)=CC(=O)C[C@@H](C)[C@H]1CC[C@@]2(C)[C@@H]3C(=O)[C@@H]4C(C)(C)[C@@]45C(=O)CC[C@H]5[C@]3(C)CC[C@]12C
[1]
  Ratio: 105.5
[2]
  Ratio: 5.9
[3]
  Ratio: 76.7
[4]
  GI50: > 100 µM
[5]
  GI50: > 100 µM

## CC(=O)C[C@@H](C)[C@H]1CC[C@@]2(C)[C@@H]3C(=O)[C@@H]4C(C)(C)[C@@]45C(=O)CC[C@H]5[C@]3(C)CC[C@]12C
[1]
  Ratio: 87.5
[2]
  Ratio: 1.4
[3]
  Ratio: 14.2
[4]
  GI50: 72.2 µM
[5]
  GI50: 68.3 µM

## C=C(C)/C=C/C[C@@H](C)[C@H]1CC[C@@]2(C)[C@@H]3C(=O)[C@@H]4C(C)(C)[C@@]45C(=O)CC[C@H]5[C@]3(C)CC[C@]12C
[1]
  Ratio: 117.7
[2]
  Ratio: 3.1
[3]
  Ratio: 62.2
[4]
  GI50: 20.7 µM
[5]
  GI50: 37.6 µM
